The text below walks through data of ChEMBL document CHEMBL1151832, “Structure elucidation at the nanomole scale. 1. Trisoxazole macrolides and thiazole-containing cyclic peptides from the nudibranch Hexabranchus sanguineus” (2009).

Values after ≈ are worked out from the molar mass of the structure shown. Active and inactive are the calls of the source. No cut-off for these calls is given here.

One experiment deals with Nakaseomyces glabratus. The experiment can be described thus: Antifungal activity against Candida glabrata clinical isolate by broth microdilution method. It is filed as functional. The procedure, abridged:
(§1)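 Isolates were maintained on Sabouraud dextrose agar at 30 °C, for 24 h (Candida) or 48 h (C. neoformans). Testing followed the NCCLS broth microdilution method, using 2-fold serial dilutions from DMSO stocks in RPMI-1640 buffered to pH 7.0 with 0.165 M MOPS. Final concentrations were 0.062–64 µg/mL, with amphotericin B as positive control. Replicates were run, and growth was read by OD600. MIC was the lowest concentration giving ≥90% inhibition.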

The subject of another experiment is Cryptococcus neoformans. Briefly: Antifungal activity against Cryptococcus neoformans var. grubii clinical isolate by broth microdilution method. It is filed as functional. The method in brief:
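Clinical isolate maintained on Sabouraud dextrose agar, 30 °C, 48 h. Susceptibility by NCCLS broth microdilution in RPMI-1640 with 0.165 M MOPS (pH 7.0), using 2-fold dilutions from DMSO stocks spanning 0.062–64 µg/mL final (amphotericin B control 0.0078–8 µg/mL). Replicate wells per run; OD 600 nm read-out; MIC endpoint is the lowest concentration with complete (≥90%) inhibition.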
(In broth dilution the organism is exposed to a series of concentrations in liquid medium.)

Experiment [1] relates to Candida albicans. Briefly: Antifungal activity against Candida albicans ATCC 14503 by broth microdilution method. It is filed as functional. The procedure, abridged: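 C. albicans reference strain grown on Sabouraud dextrose agar at 30 °C for 24 h. NCCLS broth microdilution: 2-fold serial dilutions from DMSO stocks in RPMI-1640 buffered to pH 7.0 with 0.165 M MOPS. Final concentrations 0.062–64 µg/mL; amphotericin B control 0.0078–8 µg/mL. Tested in replicate; growth read as OD 600 nm; MIC = lowest concentration giving ≥90% growth inhibition.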

Experiment [2] has as its system Candida albicans. Briefly: Antifungal activity against fluconazole-resistant Candida albicans isolate 96-489 by broth microdilution method.
Another experiment has as its system Cryptococcus gattii. The experiment can be described thus: Antifungal activity against Cryptococcus neoformans var. gattii clinical isolate by broth microdilution method. It is filed as functional, organism-based. The following applies: Cryptococcus bacillisporus. The method in brief:
as §1

In experiment [3] the test system is Candida albicans. The experiment can be described thus: Antifungal activity against fluconazole-resistant Candida albicans isolate UCDFR1 by broth microdilution method. It is filed as functional, organism-based. The method in brief:
as §1

The subject of another experiment is Pichia kudriavzevii. The experiment can be described thus: Antifungal activity against fluconazole-resistant Candida krusei clinical isolate by broth microdilution method. It is filed as functional, organism-based. The method in brief: as §1

A word on the MIC: it is the lowest concentration that inhibits growth of the organism. In the case of `CO[C@H]([C@H](C)/C=C/N(C)C=O)[C@@H](C)C(=O)CC[C@H](C)[C@H](C[C@@H]1OC(=O)C[C@@H](O)CCC[C@H](O)[C@H](C)[C@H](OC)c2coc(n2)-c2coc(n2)-c2coc(n2)/C=C/CC[C@H]1C)OC`, the minimum inhibitory concentration (MIC) against Nakaseomyces glabratus was 0.125 µg/mL (≈ 0.146 µM); against Cryptococcus neoformans, 0.5 µg/mL (≈ 0.585 µM); against Candida albicans [1], 0.25 µg/mL (≈ 0.292 µM).
In the case of `CO[C@H]([C@H](C)/C=C/N(C)C=O)[C@@H](C)C(=O)CC[C@H](C)[C@H](C[C@@H]1OC(=O)C[C@@H](OC(N)=O)C[C@H](C)C[C@H](O)[C@H](C)[C@@H](O)c2coc(n2)-c2coc(n2)-c2coc(n2)/C=C/C[C@H](O)[C@H]1C)OC` [9-O-DESMETHYL KABIRAMIDE B], the MIC result in the experiment on Candida albicans [2], in the experiment on Cryptococcus gattii, in the experiment with Candida albicans [3] and with Pichia kudriavzevii was “inactive” throughout. For the same compound, the MIC against Nakaseomyces glabratus came to 1 µg/mL (≈ 1.09 µM); in the experiment on Cryptococcus neoformans it was 2 µg/mL (≈ 2.19 µM); against Candida albicans [1] it was 2 µg/mL (≈ 2.19 µM).
In the case of `C[C@@H]1[C@H](O)[C@@H](C)/C=C/C=C/C=C/C=C/C=C/C=C/C=C/[C@H](O[C@@H]2O[C@H](C)[C@@H](O)[C@H](N)[C@@H]2O)C[C@@H]2O[C@](O)(C[C@@H](O)C[C@@H](O)[C@H](O)CC[C@@H](O)C[C@@H](O)CC(=O)O[C@H]1C)C[C@H](O)[C@H]2C(=O)O` [AMPHOTERICIN B], the values for the MIC with Nakaseomyces glabratus, in the experiment on Cryptococcus neoformans and with Candida albicans [1] were 0.25 µg/mL (≈ 0.271 µM), 0.016 µg/mL (≈ 0.0173 µM) and 0.016 µg/mL (≈ 0.0173 µM), respectively.
Take `CO[C@H]([C@H](C)/C=C/N(C)C=O)[C@@H](C)C(=O)CC[C@H](C)[C@H](C[C@@H]1OC(=O)C[C@@H](OC(N)=O)C[C@H](C)C[C@H](O)[C@H](C)[C@@H](OC)c2coc(n2)-c2coc(n2)-c2coc(n2)/C=C/C[C@H](O)[C@H]1C)OC` [KABIRAMIDE B]: the MIC against Nakaseomyces glabratus turned out to be 0.5 µg/mL (≈ 0.539 µM); against Cryptococcus neoformans, 1 µg/mL (≈ 1.08 µM); against Candida albicans [1] it was 0.5 µg/mL (≈ 0.539 µM).
For `CO[C@H]([C@H](C)/C=C/N(C)C=O)[C@@H](C)C(=O)CC[C@H](C)[C@H](C[C@@H]1OC(=O)C[C@@H](OC(N)=O)C[C@H](C)C[C@H](O)[C@H](C)[C@@H](OC)c2coc(n2)-c2coc(n2)-c2coc(n2)/C=C/C[C@H](OC)[C@H]1C)OC` [KABIRAMIDE C], the MIC result with Candida albicans [2], with Cryptococcus gattii, in the experiment with Candida albicans [3] and in the experiment on Pichia kudriavzevii was “Active” each time. In addition, the MIC with Nakaseomyces glabratus came out at 0.25 µg/mL (≈ 0.265 µM); against Cryptococcus neoformans, 0.125 µg/mL (≈ 0.133 µM); with Candida albicans [1], 0.016 µg/mL (≈ 0.017 µM).
